2 compounds from ChEMBL document CHEMBL1641400, “Synthesis of essramycin and comparison of its antibacterial activity” (J Nat Prod, 2010) can be followed below.

Series [1] is described as follows: Kinetic solubility in phosphate buffer at pH 7.4. It counts as physicochemical.
Series [2] in a line: Protein binding in LB assay broth (above 30 kDa) by ultra filtration method. As to conditions: read-out: PB (converted). Type of series: ADME.
Series [3] in a line: Thermodynamic solubility in phosphate buffer at pH 7.4 after 72 hrs. It counts as physicochemical. As to conditions: read-out: Therm_solubility.
A short description of series [4]: Kinetic solubility in water. It counts as physicochemical.
A short description of series [5]: Thermodynamic solubility in water after 72 hrs. It counts as physicochemical. The following applies: read-out: Therm_solubility.
Series [6] has as its system Staphylococcus aureus. Put plainly: Antibacterial activity against methicillin-susceptible Staphylococcus aureus ATCC 25923 compound formulated with carboxymethylcellulose. Type of series: functional, organism-based.
Series [7] deals with Klebsiella pneumoniae. Put plainly: Antibacterial activity against Klebsiella pneumoniae ATCC 700603 up to 64 ug/ml after 24 hrs by broth dilution assay. Type of series: functional, organism-based. A digest of the protocol: (§1)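 Triplicate broth microdilution in LB and MH broths. Overnight LB cultures were diluted 40-fold into fresh broth and shaken 1 h at 37 °C to mid-log (OD600 ≈ 0.6). They were then diluted to 5 × 10⁵ cfu/mL into 2-fold serial dilutions from 64 to 0.03 µg/mL (≤1.28% DMSO) and held 24 h at 37 °C. MIC is the lowest concentration with no visible growth. Tetracycline, vancomycin and colistin served as positive controls.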
In general terms: Broth dilution looks for growth in wells or tubes with falling amounts of substance.

The test system of series [8] is Staphylococcus aureus. As to the kind of experiment: Antibacterial activity against methicillin-susceptible Staphylococcus aureus ATCC 25923 after 24 hrs by disc diffusion assay. Type of series: functional, organism-based. The gist of the method: (§2)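 LB broth cultures were grown to mid-log (OD600 ≈ 0.6) as for broth MIC and streaked as lawns on LB agar. Sterile filter paper discs were loaded with 10 µL of 2-fold serial dilutions (32 to 1 µg/mL) and placed on the lawns. Inhibition zones were measured after 24 h at 37 °C.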
On the technique in general: A growth-free zone around the sample is the usual read-out of agar diffusion tests.

For series [9], the system named is Klebsiella pneumoniae. Put plainly: Antibacterial activity against Klebsiella pneumoniae ATCC 700603 after 24 hrs by disc diffusion assay. It counts as functional, organism-based. The gist of the method: as §2
The subject of series [10] is Bacillus subtilis. As to the kind of experiment: Antibacterial activity against Bacillus subtilis ATCC 6051 compound formulated with carboxymethylcellulose. It counts as functional, organism-based.
Series [11] concerns Pseudomonas aeruginosa. As to the kind of experiment: Antibacterial activity against Meropenem-resistant Pseudomonas aeruginosa after 24 hrs by disc diffusion assay. Type of series: functional, organism-based. A digest of the protocol:
(§3)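 LB-broth overnight cultures diluted 40-fold into fresh LB, shaken 1 h at 37 °C, to mid-log (OD600 ≈ 0.6). Lawn streaked on LB agar. Sterile filter-paper discs loaded with 10 µL of 2-fold serial dilutions, 32 to 1 µg/mL. Discs placed on plates, 24 h at 37 °C, then zone of inhibition measured.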

In series [12] the test system is Staphylococcus aureus. As to the kind of experiment: Antibacterial activity against methicillin-susceptible Staphylococcus aureus ATCC 25923 up to 64 ug/ml after 24 hrs by broth dilution assay. Type of series: functional, organism-based. A digest of the protocol:
as §1

The test system of series [13] is Escherichia coli. As to the kind of experiment: Antibacterial activity against Escherichia coli ATCC 25922 compound formulated with carboxymethylcellulose. Type of series: functional, organism-based.
For series [14], the system named is Pseudomonas aeruginosa. As to the kind of experiment: Antibacterial activity against Pseudomonas aeruginosa ATCC 10145 compound formulated with carboxymethylcellulose. Type of series: functional, organism-based.
The test system of series [15] is Escherichia coli. Put plainly: Antibacterial activity against Escherichia coli ATCC 25922 after 24 hrs by disc diffusion assay. Type of series: functional, organism-based. The gist of the method: as §2
Series [16] relates to Pseudomonas aeruginosa. Put plainly: Antibacterial activity against Meropenem-resistant Pseudomonas aeruginosa up to 64 ug/ml after 24 hrs by broth dilution assay. Type of series: functional, organism-based. The gist of the method: (§4)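 Triplicate broth microdilution in LB and in MH broth. Overnight LB cultures diluted 40-fold into fresh broth, shaken 1 h at 37 °C to mid-log (OD600 ≈ 0.6), then diluted to 5 × 10⁵ cfu/mL. Added to 2-fold serial dilutions, 64 to 0.03 µg/mL, with DMSO at most 1.28%. Incubated 24 h at 37 °C; MIC is the lowest concentration with no visible growth. Tetracycline, vancomycin and colistin served as positive controls.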

Series [17] has as its system HEK293. Put plainly: Cytotoxicity against HEK293 cells after 24 hrs by MTT assay. The following applies: Homo sapiens, HEK293, 24 h. Type of series: cell-based.
Series [18] has as its system Acinetobacter baumannii. As to the kind of experiment: Antibacterial activity against Meropenem-resistant Acinetobacter baumannii after 24 hrs by disc diffusion assay. Type of series: functional, organism-based. The gist of the method: as §3
The test system of series [19] is Enterococcus faecalis. Put plainly: Antibacterial activity against Enterococcus faecalis VanB ATCC 51299 after 24 hrs by disc diffusion assay. It counts as functional, organism-based. The gist of the method:
as §2

Series [20] concerns Escherichia coli. As to the kind of experiment: Antibacterial activity against Escherichia coli ATCC 25922 up to 64 ug/ml after 24 hrs by broth dilution assay. It counts as functional, organism-based. The gist of the method:
as §1

For series [21], the system named is Acinetobacter baumannii. As to the kind of experiment: Antibacterial activity against Meropenem-resistant Acinetobacter baumannii up to 64 ug/ml after 24 hrs by broth dilution assay. Type of series: functional, organism-based. A digest of the protocol: as §4
For series [22], the system named is HepG2. As to the kind of experiment: Cytotoxicity against human HepG2 cells after 24 hrs by MTT assay. Type of series: cell-based. As to conditions: HepG2, 24 h. (Tetrazolium assays rely on reduction of a dye to a coloured formazan, in cell work by metabolically active cells.)
Series [23] deals with Enterococcus faecalis. As to the kind of experiment: Antibacterial activity against Enterococcus faecalis VanB ATCC 51299 up to 64 ug/ml after 24 hrs by broth dilution assay. It counts as functional, organism-based. The gist of the method: as §1

In brackets after ≈: the same amount, converted by molar mass. Activity calls are given as the source filed them. The rule behind the calls is not given here.

Turning to `Cc1cc(=O)n2nc(CC(=O)c3ccccc3)[nH]c2n1` [ESSRAMYCIN], the kinetic solubility in series [1] and in series [4] was 150 µg/mL (≈ 559 µM) each time. Further, the fraction unbound in series [2] is 0.93. The solubility thermodynamic at 72 h in series [3] amounted to 898 µg/mL (≈ 3350 µM); in series [5] it was 175 µg/mL (≈ 652 µM).
Consider `Cc1cc(=O)n2nc(CC(=O)c3ccccc3)nc2[nH]1` [ESSRAMYCIN], for which the inhibition entry in series [6], in [7], in series [8], in series [9], in series [10] and in [11] was “inactive” in each case. For the same compound, the inhibition entry in series [12], in [13], in [14], in series [15], in [16] and in series [18] was “inactive” in each case. Besides, the inhibition entry in series [19], in [20], in series [21] and in [23] was “inactive” each time. Besides, the IC50 in [17] and in [22] was over 200 µM throughout.

The term solubility (kinetic) denotes solubility judged after dilution from a stock solution rather than from solid. A word on the IC50: it is the point on the concentration scale where inhibition reaches its midpoint.
